From the array DNA melting data of Ke et al. (doi:10.1101/2024.01.08.574731)

Tests used:
[1] = folding enthalpy; higher = less favourable; fluorescence melt of hairpins on a sequencing array, two-state fit; conditions: sodium 0.088 M
In short: (§1)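 Cy3 fluorescence of library hairpins on a sequenced MiSeq flow cell, with annealed Cy3 and quencher oligos, was imaged in 50 mM Na-HEPES pH 8.0, 25 mM NaCl in 2.5 °C steps up to 60 °C. Signals were normalised to pre-quench Cy3 and to control variants. Melting temperature and folding enthalpy came from bootstrapped two-state fits, inverse-variance combined over four replicates. Fitted temperatures were raised by 9.35 °C to match UV melts.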

[2] = melting temperature; fluorescence melt of hairpins on a sequencing array, two-state fit, raised by 9.35 °C to match UV melts; conditions: sodium 0.088 M
In short: as §1

Row | Sequence | folding enthalpy [1] | Tm [2]
1 | GTCCTCGAAAGAGTCGAC ((((((....)))..))) | -12.3 kcal/mol | 32.3 °C
2 | GTCCTCGGAAACGAGGGC (.(((((....))))).) | -30.3 kcal/mol | 62.3 °C
3 | GTCCTGAAAAGGAC (((((....))))) | -31 kcal/mol | 55.9 °C
4 | GTCCTGACGAAAGTCGAC (((..(((....)))))) | -10.3 kcal/mol | 29.1 °C
5 | GTCCTGCGAAAGCACGAC (((.(((....))).))) | -21.4 kcal/mol | 42.6 °C
6 | GTCCTGCGAAAGCATGAC (((.(((....))).))) | -26 kcal/mol | 49.9 °C
7 | GTCCTGGGAAACCAGAAC ((.((((....)))).)) | -19.7 kcal/mol | 35.5 °C
8 | GTCCTGGGAAACTAGGAC (((((.(....).))))) | -42.9 kcal/mol | 49.1 °C
9 | GTCCTTGAAAAAGGAC ((((((....)))))) | -33.2 kcal/mol | 56 °C
10 | GTCCTTGGAAACAAAGAC (((.(((....))).))) | -13.3 kcal/mol | 30.4 °C
11 | GTCGAAACGAAAGTTGAC (((..(((....)))))) | -18.5 kcal/mol | 37.2 °C
12 | GTCGAAGGAAACTTCGAC (((((((....))))))) | -48.6 kcal/mol | 62.2 °C
13 | GTCGACGAAAGTCAAGAC ((((((....)))..))) | -20.4 kcal/mol | 43.8 °C
14 | GTCGACGAAAGTCAGAC ((((((....))).))) | -35.2 kcal/mol | 52.3 °C
15 | GTCGACGAAAGTCAGGAC ((((((....)))..))) | -17.6 kcal/mol | 41.7 °C
16 | GTCGACGAAAGTCATGAC ((((((....)))..))) | -15.6 kcal/mol | 40.7 °C
17 | GTCGACGAAAGTCTGGAC ((((((....)))..))) | -16.1 kcal/mol | 39.8 °C
18 | GTCGAGAAATCGAC (((((....))))) | -26.8 kcal/mol | 55.5 °C
19 | GTCGAGGGAAACCCCGAC ((((.((....)).)))) | -38.9 kcal/mol | 52 °C
20 | GTCGAGGGAAACCTTGGC (.(.(((....))).).) | -21.8 kcal/mol | 36 °C
21 | GTCGATCGAAAGATGGAC (((.(((....))).))) | -28.3 kcal/mol | 48.6 °C
22 | GTCGATCGAAAGATTGAC (((.(((....))).))) | -51.8 kcal/mol | 53.6 °C
23 | GTCGATGCGAAAGCAGAC (((..(((....)))))) | -16.1 kcal/mol | 46 °C

Row | Sequence | folding enthalpy [1] | Tm [2]
24 | GTCGATGGAAACGTTGAC (((.(.(....).).))) | -20.5 kcal/mol | 34.6 °C
25 | GTCGCAGCGAAAGCTGAC (((..(((....)))))) | -9.2 kcal/mol | 37.1 °C
26 | GTCGCAGGAAACTGCGGC (.(((((....))))).) | -32.2 kcal/mol | 64.5 °C
27 | GTCGCCGAAAGGCCAGAC ((((((....)))..))) | -13.5 kcal/mol | 40.7 °C
28 | GTCGCCGAAAGGCCGAC ((((((....))).))) | -18.1 kcal/mol | 60.7 °C
29 | GTCGCCGAAAGGCGCGAC ((((((....)))..))) | -11.3 kcal/mol | 58.4 °C
30 | GTCGCCGAAAGGCGGAC ((((((....))).))) | -11.2 kcal/mol | 58 °C
31 | GTCGCCGAAAGGCGGGAC ((((((....)))..))) | -6.81 kcal/mol | 41 °C
32 | GTCGCCGAAAGGCTGGAC ((((((....)))..))) | -13.1 kcal/mol | 44 °C
33 | GTCGCCGGAAACGGTGGC (.(.(((....))).).) | -25.5 kcal/mol | 52.2 °C
34 | GTCGCCTCGAAAGAGGAC (((..(((....)))))) | -9.5 kcal/mol | 31.3 °C
35 | GTCGCTGGAAACAACGAC ((((.((....)).)))) | -38.5 kcal/mol | 47.1 °C
36 | GTCGCTGGAAACAGCGGC (.(((((....))))).) | -23.4 kcal/mol | 65.6 °C
37 | GTCGGAGGAAACTCCGGC (.(((((....))))).) | -30.5 kcal/mol | 58.5 °C
38 | GTCGGAGGAAACTTCGGC (.((.((....)).)).) | -24.3 kcal/mol | 38.4 °C
39 | GTCGGCGAAAGCCAGAC ((((((....))).))) | -16.4 kcal/mol | 59.4 °C
40 | GTCGGCGAAAGCCATGAC ((((((....)))..))) | -13.9 kcal/mol | 42.4 °C
41 | GTCGGCGAAAGCCGGGAC ((((((....)))..))) | -8.08 kcal/mol | 44.1 °C
42 | GTCGGCGAAAGCCTAGAC ((((((....)))..))) | -18.1 kcal/mol | 47.1 °C
43 | GTCGGCGAAAGCCTGAC ((((((....))).))) | -15.6 kcal/mol | 56.9 °C
44 | GTCGGCGGAAACGTCGGC (.((.((....)).)).) | -35.5 kcal/mol | 54 °C
45 | GTCGGGGGAAACCCCAAC ((.((((....)))).)) | -16.1 kcal/mol | 38.5 °C
46 | GTCGGGGGAAACCTCGGC (.((.((....)).)).) | -35.4 kcal/mol | 44.9 °C

Row | Sequence | folding enthalpy [1] | Tm [2]
47 | GTCGGTCGAAAGACTGAC (((.(((....))).))) | -38.1 kcal/mol | 61.2 °C
48 | GTCGGTGGAAACGCTGAC (((.(.(....).).))) | -20 kcal/mol | 42.6 °C
49 | GTCGGTGGAAACGTCGAC ((((..(....)..)))) | -19.7 kcal/mol | 45.3 °C
50 | GTCGTACGAAAGTAGGAC (((.(((....))).))) | -39.7 kcal/mol | 53.7 °C
51 | GTCGTAGGAAACTACGAC (((((((....))))))) | -43.6 kcal/mol | 63.3 °C
52 | GTCGTAGGAAACTACGGC (.(((((....))))).) | -36.3 kcal/mol | 52.8 °C
53 | GTCGTCACGAAAGTGGAC (((..(((....)))))) | -13.3 kcal/mol | 37.5 °C
54 | GTCGTCCGAAAGGAGGAC (((.(((....))).))) | -40.2 kcal/mol | 62 °C
55 | GTCGTCGAAAGACGTGAC ((((((....)))..))) | -10.8 kcal/mol | 39.6 °C
56 | GTCGTCGGAAACAACGAC (((((.(....).))))) | -38 kcal/mol | 48.3 °C
57 | GTCGTCGGAAACGGCGAC ((((.((....)).)))) | -41.9 kcal/mol | 62.3 °C
58 | GTCGTGCGAAAGCATGAC (((.(((....))).))) | -34.8 kcal/mol | 66.3 °C
59 | GTCGTGGGAAACCACGGC (.(((((....))))).) | -40.4 kcal/mol | 59.9 °C
60 | GTCGTGGGAAACCGCGAC ((((.((....)).)))) | -48.7 kcal/mol | 60.8 °C
61 | GTCGTTCGAAAGAAGAC (((.(((....)))))) | -21.2 kcal/mol | 35.6 °C
62 | GTCTAACGAAAGTTCGAC (((.(((....))).))) | -28.3 kcal/mol | 43.2 °C
63 | GTCTAAGGAAACCTAGAC (((((.(....).))))) | -25.8 kcal/mol | 34.3 °C
64 | GTCTACCGAAAGGTGAC (((.(((....)))))) | -23.8 kcal/mol | 50.3 °C
65 | GTCTACGAAAGTAAGGAC ((((((....)))..))) | -19.5 kcal/mol | 31.2 °C
66 | GTCTACGAAAGTACGAC ((((((....))).))) | -22.8 kcal/mol | 38.1 °C
67 | GTCTACGAAAGTATGGAC ((((((....)))..))) | -16.3 kcal/mol | 31.3 °C
68 | GTCTACGGAAACGTAGAC (((((((....))))))) | -46.2 kcal/mol | 61 °C
